Assay results from paper PMC11359625 (ACS Omega, 2024).
Converted amounts (≈) assume the structure as drawn. Where two headings read alike, the source gives them in different places. Blank lines part the entries; values can stand above or below the molecule they belong to.

How the values were obtained:
[1] = tested on: AR; details: cited from earlier work
[2] = biological target: Recombinant human aldose reductase (Homo sapiens, UniProt P15121); experiment: AR activity assay; format: biochemical
[3] = biological target: T1, PTP1B (Homo sapiens, UniProt P18031); experiment: PTP1B inhibitory activity with pNPP substrate; format: biochemical
T1 sequence (P18031 1-435): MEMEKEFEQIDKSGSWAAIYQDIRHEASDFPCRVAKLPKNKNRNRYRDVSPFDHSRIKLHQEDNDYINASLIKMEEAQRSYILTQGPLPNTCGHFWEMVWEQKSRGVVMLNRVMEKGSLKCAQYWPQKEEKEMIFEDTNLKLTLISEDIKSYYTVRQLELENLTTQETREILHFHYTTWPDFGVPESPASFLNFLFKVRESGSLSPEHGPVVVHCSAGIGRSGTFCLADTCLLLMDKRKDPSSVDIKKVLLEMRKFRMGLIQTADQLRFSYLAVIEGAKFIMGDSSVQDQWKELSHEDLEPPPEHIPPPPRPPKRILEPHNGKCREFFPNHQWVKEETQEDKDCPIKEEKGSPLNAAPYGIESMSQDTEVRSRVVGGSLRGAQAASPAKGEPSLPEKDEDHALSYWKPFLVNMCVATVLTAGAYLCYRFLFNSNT

[4] = tested on: PTP1B mRNA in IR-HepG2 cells; experiment: PTP1B mRNA expression by real-time qPCR; format: cell-based
[5] = tested on: C57BL/KsJ-db/db mice; details: 20 and 40 mg/kg body weight; cited from earlier work
[6] = tested on: HepG2 cells; details: up to 40 μM; ref Xue et al.; cited from earlier work
[7] = biological target: T1, PTP1B; experiment: Kinetic study, Lineweaver–Burk plot, PTP1B; format: biochemical; details: alkannin 0-20 μM
How it was run: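 Recombinant human PTP1B (0.5 units in PTP1B reaction buffer) preincubated with the test compound at several concentrations for 10 min at 37 °C. pNPP substrate then added and incubated 15 min at 37 °C; reaction stopped with 10 M NaOH and read at 405 nm. Inhibition type taken from a Lineweaver–Burk plot; mean ± SEM, triplicate experiments.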

[8] = tested on: HepG2 cells; experiment: MTT cytotoxicity assay; format: cell-based; details: up to 50 μM, 24 h
How it was run: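 Normal HepG2 cells seeded at 5 × 10³ cells/well and grown 24 h. Test compound in DMSO added at […] for 24 h. MTT then added, and absorbance used to calculate percent cell viability.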

[9] = biological target: AR (Homo sapiens, UniProt P15121); experiment: Kinetic study, Lineweaver–Burk plot, AR; format: biochemical; details: alkannin 0-20 μM
How it was run: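 Recombinant human aldose reductase in 0.05 M sodium phosphate, pH 6.2, with 0.3 mM NADPH and DL-glyceraldehyde substrate, at several test-compound concentrations. Activity followed as the fall in NADPH absorbance at 340 nm over 4 min. Inhibition type assigned from a Lineweaver–Burk double-reciprocal plot; mean ± SEM of triplicate experiments.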

[10] = tested on: IR-HepG2 cells; experiment: 2-NBDG glucose uptake in insulin-resistant HepG2 cells; format: cell-based; details: 24 h treatment, concentration-dependent
How it was run: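 Insulin resistance induced in confluent HepG2 (5 × 10³ cells/well; MEM, 10% FBS, 37 °C, 5% CO2) with 1 μM insulin for 24 h. Test compound added at several concentrations below 50 μM for 24 h, then 1 μM insulin for 30 min and 50 μM 2-NBDG for 30 min. Cells washed with ice-cold PBS; fluorescence read at ex 485/em 528 nm. Uptake expressed relative to untreated normal HepG2 (100%); mean ± SEM, triplicate.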

[11] = tested on: AR; details: cited from earlier work; remark: listed apart in the source
[12] = tested on: human lens AR; details: at a dose of 5 μM; cited from earlier work
[13] = tested on: polyol pathway; details: cited from earlier work
[14] = tested on: PTP1B; details: cited from earlier work
[15] = tested on: AR; details: read-out: IC50 AR inhibition; in vitro; cited from earlier work
[16] = tested on: human recombinant AR; details: cited from earlier work
[17] = tested on: PTP1B; details: cited from earlier work; remark: listed apart in the source

Structure (SMILES): O=C1C=C(O)C(=O)C=C1O [2,5-dihydroxy-p-benzoquinone]
manner of AR inhibition [1]: noncompetitive

IC50 [2]: 22.8 µM
IC50 [3]: 19.5 µM
type of inhibition of PTP1B [7]: mixed-inhibition
type of inhibition of AR [9]: mixed-inhibition
Structure (SMILES): CC(C)=CC[C@H](O)C1=CC(=O)c2c(O)ccc(O)c2C1=O [Alkannin]
PTP1B mRNA expression [4]: significantly reduced
effect on liver injury and inflammation in diabetic mice [5]: protective role
effect in HepG2 cells pretreated with palmitic acid [6]: protective role
cytotoxicity on normal HepG2 cells (MTT) [8]: insignificant cytotoxicity
insulin-stimulated 2-NBDG uptake [10]: significantly enhanced

Structure (SMILES): O=c1c(O)c(-c2ccc(O)c(O)c2)oc2cc(O)cc(O)c12 [Quercetin]
AR inhibition ([11]; at a dose of 10 μM): 95%
manner of AR inhibition [11]: noncompetitive
inhibition of human lens AR [12]: 50%
reduction in the accumulation of xylitol [13]: 80%

Structure (SMILES): Cc1cc2c3c(c1)-c1c(O)cc(-c4cc5ccc(O)cc5o4)cc1OC3(c1ccc(O)cc1O)Oc1cc(O)ccc1-2 (stereo not drawn) [albanol B]
type of PTP1B enzyme inhibition [14]: mixed-type

Structure (SMILES): COc1cc(/C=C/C(=O)CC(=O)/C=C/c2ccc(O)c(OC)c2)ccc1O [curcumin]
IC50 [15]: 6.8 µM
manner of inhibition of human recombinant AR [16]: noncompetitive

Structure (SMILES): CC(C)=CCc1c(-c2ccc(O)cc2O)oc2c([C@H]3C=C(C)C[C@@H](c4ccc(O)cc4O)[C@@H]3C(=O)c3ccc(O)cc3O)c(O)cc(O)c2c1=O [kuwanon G]
type of PTP1B enzyme inhibition [14]: mixed-type

Structure (SMILES): CC1=C[C@H]2c3c(O)cc(-c4cc5ccc(O)cc5o4)cc3O[C@@]3(c4ccc(O)cc4O)Oc4cc(O)ccc4[C@H](C1)[C@@H]23 [mulberrofuran G]
type of PTP1B enzyme inhibition [14]: mixed-type

Structure (SMILES): O=C(O)[C@H]1O[C@@H](Oc2c(-c3cc(O)c(O)c(O)c3)oc3cc(O)cc(O)c3c2=O)[C@H](O)[C@@H](O)[C@@H]1O [myricetin-3-O-β-Dglucuronide]
IC50 PTP1B inhibitory activity [17]: 9.47 ± 3.31 µg/mL (≈ 19.2 µM)

Structure (SMILES): O=C(O)[C@H]1O[C@@H](Oc2c(-c3ccc(O)c(O)c3)oc3cc(O)cc(O)c3c2=O)[C@H](O)[C@@H](O)[C@@H]1O [quercetin-3-O-β-D-glucuronide]
IC50 PTP1B inhibitory activity [17]: 7.39 ± 1.15 µg/mL (≈ 15.4 µM)
